This excerpt belongs to a sample that is enriched for hits.
H69AR growth 86K: growth inhibitors of human H69AR lung tumor cells; H69AR lung tumor viability, ATP luminescence, 72 h; stronger effect = lower value; viability, % at 10 µM; 85,000 compounds, 6% hits;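 active = viability at or below 40%; inactive = viability above 40%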;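 also: multidrug resistant small cell line overexpressing MRP-1 efflux transporter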
bCat KO growth: beta-catenin-lacking colon tumor cell growth suppression; HCT116 beta-catenin knockout viability, CellTiter-Glo, 60 h; stronger effect = lower value; viability, % at 10 µM; 140,000 compounds, 1.5% hits; AID 818;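 active = viability at or under a set limit, the compound median less 4 SD, cut at about 6% in these data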
HUVEC prolif 384: human endothelial cell proliferation inhibition; HUVEC proliferation, CellTiter-Glo luminescence, 72 h; stronger effect = lower value; viability, % at 10 µM (by protocol); 86,000 compounds, 1.1% hits; AID 648;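 active = viability at or below 30%; inactive = viability above 30%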
HCT116 PTEN-null: PTEN-deleted cell growth suppression; HCT116 PTEN-null viability, CellTiter-Glo, 60 h; stronger effect = lower value; viability, % at 10 µM; 140,000 compounds, 1.2% hits; AID 827;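 active = viability at or below a set limit, 4 SD under the median of all tested compounds, cut at about 3.7% in these data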;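 also: PTEN knockout HCT116 line with beta catenin targeted HCT116 as companion control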
Fibroblast inh: blocks proliferation of human lung fibroblasts. LL 47 human lung fibroblast viability, ATP luminescence; stronger effect = lower value. viability, % at 10 µM. 85,000 compounds, 1.1% hits;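 active = viability at or below 50% in the single dose screen; inactive = viability above 50%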;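 also: compound exposure lasted 72 h before the ATP readout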
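Test system: LL 47 human lung fibroblasts / Incubation: 72 h compound exposure at 37 °C after overnight plating / Technique: luminescent ATP detection, CellTiter-Glo / Compound dosing: 0.1% DMSO in all compound wells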
Of the large screens only hits and unclear results are named; the others gave an inactive call.

CCCC(=O)Nc1nc2ccc(S(=O)(=O)N3CCCCC3)cc2s1	H69AR growth 86K 20, Fibroblast inh 48
O=C(Cc1ccccc1)Nc1ccccc1Oc1ccccc1	none (no result: H69AR growth 86K, HUVEC prolif 384, Fibroblast inh)
COC(=O)c1cc(C(=O)Nc2cc(C)ccn2)cc([N+](=O)[O-])c1	none (no result: H69AR growth 86K, HUVEC prolif 384, Fibroblast inh)
CC(=O)N1CCN(c2cc(N3CCc4ccccc4C3)c(F)cc2[N+](=O)[O-])CC1	none (no result: H69AR growth 86K, HUVEC prolif 384, Fibroblast inh)
C=CCn1c(=O)/c(=C/c2cc(OC)c(OC)c(OC)c2)s/c1=C(/C#N)c1nc2ccccc2n1C	H69AR growth 86K 10
Cc1cccc(Nc2nc(N)c([N+](=O)[O-])c(N3CC(C)CC(C)C3)n2)c1 (centres undefined)	bCat KO growth 1.4, HCT116 PTEN-null 1.8 (no result: H69AR growth 86K, HUVEC prolif 384, Fibroblast inh)
COc1ccc(CN(CC2CCCO2)C(=O)CN2C(=O)C(C)Oc3ccc(C)cc32)cc1OC (centres undefined)	H69AR growth 86K 39.9
COc1ccc(C(CCN(Cc2ccc(OC)c(OC)c2)C(C)=O)c2ccccc2)cc1 (centres undefined)	none (no result: H69AR growth 86K, HUVEC prolif 384, Fibroblast inh)
N#Cc1cc2sc3nc4ccccc4n3c2cc1C#N	none
Cc1ccc(Cn2c(=N)n(CC(=O)c3ccc([N+](=O)[O-])cc3)c3ccccc32)cc1	bCat KO growth 0.9, HCT116 PTEN-null 0.9 (no result: H69AR growth 86K, HUVEC prolif 384, Fibroblast inh)
CCOC(=O)c1ccccc1NC(=O)c1n[nH]c(=O)c2ccccc12	HCT116 PTEN-null 3.1 (no result: H69AR growth 86K, HUVEC prolif 384, Fibroblast inh)
Cc1ccc(-c2nnc3n2N=C(c2ccc(Br)cc2)CS3)cc1	H69AR growth 86K 6.1
Cc1cccc(-c2nnc3n2N=C(c2ccc(Br)cc2)CS3)c1	none (no result: bCat KO growth, HCT116 PTEN-null)
CCOC(=O)C1=C(Cn2cnc3ccccc32)NC(=O)NC1c1cc(C)ccc1C (centres undefined)	H69AR growth 86K 16
CCN(CC)CCNC(=O)c1c(C)n(-c2ccccc2)c2cc(Br)c(OC)cc12	H69AR growth 86K 25, HUVEC prolif 384 6.1
O=S(=O)(NC1CCc2ccccc21)c1ccc(S(=O)(=O)N2CCCC2)cc1 (centres undefined)	none
Cc1cc2c(cc1C)CSC(c1ccccc1OC(=O)C(C)C)SC2	none (no result: H69AR growth 86K, HUVEC prolif 384, Fibroblast inh)
FC(F)(F)c1nc(-c2cccs2)ncc1-c1nnnn1-c1ccc(Cl)cc1	none (no result: H69AR growth 86K, HUVEC prolif 384, Fibroblast inh)
CC(C)Oc1ccc(C(=O)NC2(C(F)(F)F)N=C3SCCN3C2=O)cc1 (centres undefined)	none
CCOC(=O)c1ccccc1NC(=O)CSc1nc2c(c(=O)n(C)c(=O)n2C)n1C	H69AR growth 86K 32 (no result: Fibroblast inh)
CC1CN(C(=O)Nc2ccc3c(c2)OCO3)CC(C)O1 (centres undefined)	none
COc1ccccc1NC(=O)COc1ccc(/C=N/NC(=O)CSCc2cc(C)cc(C)c2)cc1	none (no result: H69AR growth 86K, HUVEC prolif 384, Fibroblast inh)
COc1ccccc1NC(=O)COc1ccc(/C=N/NC(=O)CSCc2ccc(Cl)cc2)cc1	bCat KO growth 3.2, HCT116 PTEN-null 2.2 (no result: H69AR growth 86K, HUVEC prolif 384, Fibroblast inh)
Cc1nnc(C)c2c(C)n(C(c3ccccc3)c3ccccc3)c(C)c12	H69AR growth 86K 26
N/C(=N\c1nc2ccccc2o1)NC(=O)c1ccccc1NC(=O)c1ccccc1	H69AR growth 86K 27
O=C(NC1CCCCC1)Sc1ccc(Cl)cc1	H69AR growth 86K 36
O=C1C(=O)c2ccc(-c3ccccc3)cc2-c2ccccc21	H69AR growth 86K 1.5, bCat KO growth 0.1, HUVEC prolif 384 2.2, HCT116 PTEN-null 0.1, Fibroblast inh 2.7
CCCCn1c(CCC)nc([N+](=O)[O-])c1Sc1ccc(Cl)cn1	H69AR growth 86K 2.4
CCN(CC(=O)NC(c1ccccc1)c1ccccc1)Cc1nc2ccccc2c(=O)[nH]1	none
COc1ccccc1N1CCN(C(=O)COc2ccc(Cl)cc2Br)CC1	H69AR growth 86K 17
Cc1cc(C(=O)Nc2ccc(S(=O)(=O)Nc3nccs3)cc2)c(C)o1	none
O=C(NC1CCCCC1)C(c1ccccc1)N(Cc1ccc2c(c1)OCO2)C(=O)c1cnsn1 (centres undefined)	H69AR growth 86K 38
O=c1c2c(nc3c(-c4cccc(Br)c4)c[nH]n13)CCCC2	H69AR growth 86K 20.4
CCc1ccc(N2CC(C(=O)OCC(=O)Nc3cc(C)on3)CC2=O)cc1 (centres undefined)	H69AR growth 86K 36.6 (no result: Fibroblast inh)
Cc1nc([N+](=O)[O-])c(Sc2nc3ccccc3[nH]2)n1Cc1ccccc1	none (no result: H69AR growth 86K, HUVEC prolif 384, Fibroblast inh)
c1coc(CNc2ncnc3sc4c(c23)CCCCC4)c1	none
Cc1ccc2nc(NC3=NCN(Cc4ccco4)CN3)nc(C)c2c1	none (no result: bCat KO growth, HCT116 PTEN-null)
CCN1CCN(c2cc(C(C)(C)C)nc3c(-c4ccccc4)c(C)nn23)CC1	H69AR growth 86K 38, HUVEC prolif 384 3.2, Fibroblast inh 9.8
O=C(Cc1ccc(-n2cccc2)cc1)NCc1cccs1	H69AR growth 86K 29
COc1cc2c(=O)n(Cc3ccco3)c(=O)n(CC(=O)c3ccc(Br)cc3)c2cc1OC	H69AR growth 86K 17
